Hits are enriched below; roughly 3% of the tested compounds scored in any of these assays.
DNA FID counter: compounds displacing fluorescent DNA intercalator, primary screen, artefact control for HCV NS3 helicase inhibitor project, biochemical, FID fluorescence | DNA fluorescent intercalator displacement | inhibition, % at 7.9 µM | hit rate 0.17% among 290,000 | AID 1845, 2009; in the data active means inhibition above about 37%;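 further: 0% = vehicle and 100% = reference compound; higher means more ethidium bromide displaced from hairpin DNA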
ANO1 block: TMEM16A chloride channel inhibitors, primary screen, cell-based, HTS; HEK293 TMEM16A/YFP iodide influx fluorescence, ionomycin; normalized B-score (activity score, 25-100; higher = stronger inhibition) at 10 µM; hit rate 1.2% among 310,000; AID 588511, 2011;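 active means ratio plate-corrected score three or more library SD toward inhibition, starting fluorescence score within five deviations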;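 further: score derived from kinetic fluorescence span divided by baseline fluorescence per well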
ANO1 activ: TMEM16A chloride channel activators or potentiators, primary screen, cell-based, HTS | Anoctamin-1 (Mus musculus), Q8BHY3 | AID 623877, 2012 | B-score at 10 µM | hit rate 0.3% among 340,000 | HEK293 TMEM16A/YFP-H148Q/I152L, iodide quench fluorescence; stronger effect = lower value;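 active means fluorescence-ratio B-score plate-corrected deviation score at least 3 library SD below zero, with starting fluorescence score within 5 deviations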;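 further: channel opened by trigger with iodide after compound preincubation; score built on the fluorescence ratio of max minus min over baseline; more negative score means more quench and so TMEM16A activation or potentiation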
Kir21 inh: inhibitors of mouse Kir2.1 inward-rectifier potassium channel. AID 1672, 2009. Inward rectifier potassium channel 2 (Mus musculus), P35561. hit rate 0.85% among 310,000. HEK293-Kir2.1, FluxOR thallium flux fluorescence; stronger effect = lower value. B-score at 10 µM;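 active means fluorescence ratio B-score at or below minus 3 SD of library scores, with starting-brightness B-score within 2 SD, cut at about -4.2 in these data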;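 further: channel flux triggered by added potassium and thallium sulfate stimulus; B-score of peak minus minimum fluorescence over baseline after thallium stimulus; more negative B-score means stronger Kir2.1 block with less thallium influx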
SR-BI DiI inh: inhibitors of SR-BI mediated HDL lipid uptake, primary screen, ldlA[mSR-BI] cells, fluorescence, single point. Scavenger receptor class B member 1 (Mus musculus), Q61009. ldlA[mSR-BI] CHO cells, DiI-HDL uptake fluorescence, 3 h. inhibition, % at 12.5 µM. hit rate 0.96% among 320,000. AID 488896, 2010;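 active means mean replicate inhibition of at least 70% and a set share of replicates each scoring 70 or more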;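 further: 0% = median of neutral control wells and 100% = median of positive control wells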
Target sequence (Q61009 whole entry, looked up): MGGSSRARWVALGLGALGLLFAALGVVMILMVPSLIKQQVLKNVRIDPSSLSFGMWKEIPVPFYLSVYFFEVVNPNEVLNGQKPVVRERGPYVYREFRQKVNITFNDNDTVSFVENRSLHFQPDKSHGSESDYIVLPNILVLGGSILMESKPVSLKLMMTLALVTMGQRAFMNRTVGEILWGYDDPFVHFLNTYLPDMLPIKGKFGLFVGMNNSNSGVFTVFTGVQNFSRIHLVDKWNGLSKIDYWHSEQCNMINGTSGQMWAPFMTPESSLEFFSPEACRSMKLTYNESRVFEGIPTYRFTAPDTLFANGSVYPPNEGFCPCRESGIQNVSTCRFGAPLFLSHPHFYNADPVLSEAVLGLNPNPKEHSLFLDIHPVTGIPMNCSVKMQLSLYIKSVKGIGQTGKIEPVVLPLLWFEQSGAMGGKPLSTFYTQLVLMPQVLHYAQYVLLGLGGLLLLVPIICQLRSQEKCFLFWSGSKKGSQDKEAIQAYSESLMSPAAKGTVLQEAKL
SR-BI uptake up: activators of SR-BI mediated DiI-HDL uptake, primary screen, ldlA[mSR-BI] CHO cells, DiI fluorescence | 3 h; 100 = double the neutral-control signal | activation, % at 12.5 µM | hit rate 0.096% among 320,000 | AID 504775, 2011;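 active means mean replicate activation of at least 60% and every replicate at or above 60%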;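 further: 0% = median plate neutral-control signal and 100% = twice that signal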
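Material: SR-BI-overexpressing, LDLR-lacking CHO cells | Dosing: Single compound concentration, delivered by pin transfer | Probe or stimulus: Labelled HDL, 10 µg/mL | Signal: Bottom-read cell fluorescence after medium removal, ex 550/em 595 nm | Schedule: 3 h, 37 °C | Evaluation: HDL uptake via cellular fluorescence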
Active calls of the source: *; i = inactive; . = no result shown.

SMILES	DNA FID counter	ANO1 block	ANO1 activ	Kir21 inh	SR-BI DiI inh	SR-BI uptake up
Cc1ccc(OCC(=O)NNc2c3ccccc3nc3ccccc23)cc1	-6	i	i	-0.82	-28	28
Cc1ccc(S(=O)(=O)CCC#N)cc1	-13	i	i	2	0	0
O=C(C1COc2ccccc2O1)N1CCN(Cc2ccc(Br)cc2F)CC1 (stereo unspecified)	-45	i	i	0.62	15	-15
CCOC(=O)c1c(NC(=O)/C=C/C(=O)O)sc(C)c1-c1ccc(C(C)(C)C)cc1	-11	25*	i	-2.8	-19	19
COc1ccccc1NS(=O)(=O)c1cccc(NC(=O)c2[nH]c(C)c(C(C)=O)c2C)c1	-6	i	i	0.06	.	.
COc1ccc(OC)c(-c2c3cc(O)c(=O)cc-3oc3cc(O)c(O)cc23)c1	-10	i	i	.	91*	-91
N=c1c2c(-c3ccccc3)c(-c3ccccc3)n(Cc3ccccc3)c2ncn1CCO	37*	i	i	-8.6*	-33	33
O=C(CSc1ccccc1)Nc1ccccc1N1CCOCC1	-13	i	i	-8.5*	11	-11
CCCc1cc(C(=O)Nc2ccc(C(=O)c3ccc(C)cc3)cc2)n(C)n1	-40	100*	i	0.23	30	-30
O=C(O)C(CCc1ccccc1)N1C(=O)c2ccccc2C1=O (stereo unspecified)	.	.	i	.	-22	22
CNC(=S)N/N=C/c1cn(CCOc2ccc(OC)cc2)c2ccccc12	-14	i	i	0.18	78*	-78
NC(=O)c1cc2ccccc2oc1=NCc1ccccc1	-2	i	i	0.53	22	-22
CC1CCC2(CC1)NC(=O)N(CC(=O)NCc1ccc(Cl)cc1)C2=O (stereo unspecified)	.	.	i	.	24	-24
COC(=O)C1=C(N)OC2=C(C(=O)CC(C)(C)C2)C1c1cccs1 (stereo unspecified)	-1	i	i	0.1	i	822*
Cc1c(NC(=O)c2cc(-c3cccs3)nc3ccccc23)c(=O)n(-c2ccccc2)n1C	-12	i	i	-1.4	77*	-77
COc1ccc(OC)c(NC(=O)c2cc(-c3cc(C)c(C)cc3O)n[nH]2)c1	-8	i	i	1.2	70	-70
CN(C)C(=O)c1nc2ccc(Cl)cn2c1CNCc1ccccc1OC(F)(F)F	-11	i	i	0.41	-9	9
CSc1nnc(N2C(=O)C(O)=C(C(=O)c3ccc(C)o3)C2c2ccc(C)cc2)s1 (stereo unspecified)	-32	i	-4.8*	-0.98	-19	19
C#CCOCCOCCOCCNc1nc(N2CCN(C(=O)CCCCCCCCCCNC(=O)[C@H](CO)n3cc(CCCCCN)nn3)CC2)nc(N2CCN(C(=O)CCCCCCCCCCNC(=O)[C@H](CCCN=C(N)N)n3cc(C[C@@H](C)CC)nn3)CC2)n1	.	100*	.	.	.	.
Cc1cccc(NCC(=O)NNC(=S)Nc2ccccc2)c1	-10	i	i	-0.89	7	-7
CC(NCc1ccc(OCC(N)=O)cc1)C12CC3CC(CC(C3)C1)C2 (stereo unspecified)	4	i	i	-1.7	12	-12
O=C(CS(=O)(=O)c1cn(Cc2ccc(Cl)cc2)c2ccccc12)N1CCCC1	-35	i	i	-0.26	-5	5
COc1ccc(C(CC(=O)O)c2cc(OC)c(OC)c(OC)c2)cc1OC (stereo unspecified)	.	.	i	.	-430	430*
CCn1cc(C(=O)NCCCN(CC(C)C)CC(C)C)c(=O)c2cc(S(=O)(=O)N(C)C3CCCCC3)ccc21	-1	i	-13*	3	-4	4
COc1ccc2cc([C@H](C)C(=O)O)ccc2c1	-1	i	i	-0.25	31	5
SMILES	DNA FID counter	ANO1 block	ANO1 activ	Kir21 inh	SR-BI DiI inh	SR-BI uptake up
CCOC(=O)c1c(NC(=O)c2c(-c3ccccc3)noc2C)sc(C)c1-c1ccccc1	-6	i	i	3	75*	-75
Cc1ccc(NC(=O)CSc2nn(-c3ccccc3)c(=S)s2)cc1S(=O)(=O)N(C)C	-6	25*	i	0.21	.	.
Cc1ccc(C2=NC(=O)/C(=C/c3cc(O)c(O)c(Br)c3)S2)cc1	-6	.	-6*	.	69	-69
CCCC(=O)Nc1ccc(C(=O)NNC(=S)NC(=O)c2cccs2)cc1	-7	i	i	1.5	9	-9
O=C(CNC(=O)c1cccs1)N/N=C/c1ccco1	2	i	i	-0.69	-17	17
COc1c(/C=C2\SC(=Nc3ccccc3Cl)NC2=O)cccc1[N+](=O)[O-]	-9	i	i	-1.6	13	-13
COc1ccc(NC(=O)CN(C)C(=O)c2ccc3c(c2)OCCO3)cc1	.	i	i	-2.2	-2	2
CC1CCc2sc(C(=O)NNS(=O)(=O)c3ccc(F)c(F)c3F)cc2C1 (stereo unspecified)	.	i	i	-0.4	6	-6
CCOc1ccc2c(c1)s/c(=N\S(=O)(=O)c1ccc(OC)cc1)n2C(F)F	-4	25*	i	0.18	2	-2
CCOc1ccccc1-n1nnnc1SCC(=O)NCc1ccco1	-3	i	i	-1.4	31	-31
O=c1c2cc(Cl)ccc2nc(-c2ccc([N+](=O)[O-])cc2)n1O	-3	i	i	-0.1	-14	14
CCN(Cc1cnn(C)c1)C(=O)c1cc(COc2ccc3c(c2)CCCC3)on1	-60	i	i	1.2	20	.
OC(CNCCc1ccc(Cl)cc1)COc1ccc2ccccc2c1 (stereo unspecified)	30	.	i	.	-12	12
OCC1(CCCc2ccccc2)CCN(Cc2cc(F)ccc2F)CC1	7	i	i	-4.4*	3	-3
CCOC(=O)C1(CCc2ccccc2)CCN(Cc2cccc3nccnc23)CC1	14	i	i	-0.07	29	-29
CC(C)(C)c1nc(SCC(=O)NCc2ccco2)c2ccccc2n1	-18	i	i	-8*	10	-10
O=C(NNc1nc2c(F)cccc2s1)c1ccc(F)cc1	-5	i	i	0.59	21	-21
Cc1csc2c(N3CCN(C(=O)Nc4ccccc4)CC3)ncnc12	-26	25*	i	1.1	3	-3
CC(Sc1n[nH]c(-c2cccs2)n1)C(=O)Nc1ccc(C(N)=O)cc1 (stereo unspecified)	.	.	i	.	-17	17
Cc1noc(C)c1CC(=O)Nc1ccc2c(c1)OCO2	.	.	i	.	-4	4
CCOc1ccccc1/C=N/NC(=O)Cc1csc(Nc2cccc(C(F)(F)F)c2)n1	-14	i	i	0.53	.	.
COc1ccccc1/C=C/C(=O)Nc1cccc(S(=O)(=O)NC2=NCCCCC2)c1	-26	i	i	-0.28	72*	-72
